viability, IC50 and Activity data for nine molecules are collected here from ChEMBL document CHEMBL4765301, “Discovery of novel TNNI3K inhibitor suppresses pyroptosis and apoptosis in murine myocardial infarction injury” (Eur J Med Chem, 2020).

In assay [1] the test system is H9c2. The assay is described as follows: Cytoprotective activity against OGD-induced cell death in rat H9c2 cells assessed as cell viability at 10 uM incubated for 24 hrs by MTT assay (reference value: 42.08 to 49.11 %). Format: functional. The conditions noted are these: read-out: Activity.
In assay [2] the target is T1, Serine/threonine-protein kinase TNNI3K (Homo sapiens, UniProt Q59H18).
T1 sequence (Q59H18 whole entry): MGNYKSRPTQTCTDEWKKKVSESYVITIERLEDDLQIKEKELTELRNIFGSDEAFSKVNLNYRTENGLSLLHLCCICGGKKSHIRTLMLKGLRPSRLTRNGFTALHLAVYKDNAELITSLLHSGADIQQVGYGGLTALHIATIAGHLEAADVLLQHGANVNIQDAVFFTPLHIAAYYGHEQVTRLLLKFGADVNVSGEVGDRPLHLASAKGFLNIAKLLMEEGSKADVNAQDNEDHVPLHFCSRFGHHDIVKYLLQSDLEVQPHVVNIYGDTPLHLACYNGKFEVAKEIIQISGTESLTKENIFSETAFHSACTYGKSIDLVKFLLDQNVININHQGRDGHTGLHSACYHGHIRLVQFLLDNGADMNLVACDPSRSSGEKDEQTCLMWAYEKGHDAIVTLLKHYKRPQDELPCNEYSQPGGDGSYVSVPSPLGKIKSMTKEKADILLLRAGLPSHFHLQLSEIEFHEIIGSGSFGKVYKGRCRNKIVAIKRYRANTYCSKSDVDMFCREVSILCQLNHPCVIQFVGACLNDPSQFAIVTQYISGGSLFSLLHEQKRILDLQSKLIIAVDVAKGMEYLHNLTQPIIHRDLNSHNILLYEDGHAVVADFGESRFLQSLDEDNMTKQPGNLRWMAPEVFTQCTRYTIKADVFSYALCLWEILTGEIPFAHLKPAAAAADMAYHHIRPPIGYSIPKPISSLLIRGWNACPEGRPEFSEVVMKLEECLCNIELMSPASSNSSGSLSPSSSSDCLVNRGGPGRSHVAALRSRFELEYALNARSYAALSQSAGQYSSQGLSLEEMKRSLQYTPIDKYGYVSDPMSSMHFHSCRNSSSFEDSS
The assay is described as follows: Inhibition of TNNI3K (unknown origin) using biotinylated CTnI as substrate by HTRF analysis. The gist of the method: (§1)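 TNNI3K was assayed by HTRF using a GST-tagged TNNI3K kinase domain and a biotinylated cardiac troponin I substrate peptide, followed by the two HTRF detection reagents. Compounds were screened at 1.0 µM, then IC50s were determined.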

In assay [3] the target is Receptor tyrosine-protein kinase erbB-2 (Homo sapiens) (UniProt P04626). The experiment in a line: Inhibition of recombinant human HER2 (676 to end residues) assessed as residual activity at 1 uM using poly(Glu, Tyr) 4:1 as substrate incubated for 40 mins by [gamma-33P]-ATP scintillation counting based radiometry assay relative to control.
Assay [4] has as its target T2, Serine/threonine-protein kinase TNNI3K (Homo sapiens) (UniProt Q59H18).
T2 sequence (whole entry): T1 sequence (Q59H18 whole entry)
The experiment in a line: Inhibition of TNNI3K (unknown origin) assessed as residual activity at 1 uM using biotinylated CTnI as substrate by HTRF analysis relative to control. The method, boiled down:
as §1
In general terms: Time-resolved FRET reads energy transfer from a long-lived donor to a nearby acceptor.

In assay [5] the target is Vascular endothelial growth factor receptor 2 (Homo sapiens) (UniProt P35968). The assay is described as follows: Inhibition of recombinant human KDR (790 to end residues) assessed as residual activity at 1 uM using myelin basic protein as substrate incubated for 40 mins by [gamma-33P]-ATP scintillation counting based radiometry assay relative to control.
Vascular endothelial growth factor receptor 2 (Homo sapiens), sequence (P35968 whole entry): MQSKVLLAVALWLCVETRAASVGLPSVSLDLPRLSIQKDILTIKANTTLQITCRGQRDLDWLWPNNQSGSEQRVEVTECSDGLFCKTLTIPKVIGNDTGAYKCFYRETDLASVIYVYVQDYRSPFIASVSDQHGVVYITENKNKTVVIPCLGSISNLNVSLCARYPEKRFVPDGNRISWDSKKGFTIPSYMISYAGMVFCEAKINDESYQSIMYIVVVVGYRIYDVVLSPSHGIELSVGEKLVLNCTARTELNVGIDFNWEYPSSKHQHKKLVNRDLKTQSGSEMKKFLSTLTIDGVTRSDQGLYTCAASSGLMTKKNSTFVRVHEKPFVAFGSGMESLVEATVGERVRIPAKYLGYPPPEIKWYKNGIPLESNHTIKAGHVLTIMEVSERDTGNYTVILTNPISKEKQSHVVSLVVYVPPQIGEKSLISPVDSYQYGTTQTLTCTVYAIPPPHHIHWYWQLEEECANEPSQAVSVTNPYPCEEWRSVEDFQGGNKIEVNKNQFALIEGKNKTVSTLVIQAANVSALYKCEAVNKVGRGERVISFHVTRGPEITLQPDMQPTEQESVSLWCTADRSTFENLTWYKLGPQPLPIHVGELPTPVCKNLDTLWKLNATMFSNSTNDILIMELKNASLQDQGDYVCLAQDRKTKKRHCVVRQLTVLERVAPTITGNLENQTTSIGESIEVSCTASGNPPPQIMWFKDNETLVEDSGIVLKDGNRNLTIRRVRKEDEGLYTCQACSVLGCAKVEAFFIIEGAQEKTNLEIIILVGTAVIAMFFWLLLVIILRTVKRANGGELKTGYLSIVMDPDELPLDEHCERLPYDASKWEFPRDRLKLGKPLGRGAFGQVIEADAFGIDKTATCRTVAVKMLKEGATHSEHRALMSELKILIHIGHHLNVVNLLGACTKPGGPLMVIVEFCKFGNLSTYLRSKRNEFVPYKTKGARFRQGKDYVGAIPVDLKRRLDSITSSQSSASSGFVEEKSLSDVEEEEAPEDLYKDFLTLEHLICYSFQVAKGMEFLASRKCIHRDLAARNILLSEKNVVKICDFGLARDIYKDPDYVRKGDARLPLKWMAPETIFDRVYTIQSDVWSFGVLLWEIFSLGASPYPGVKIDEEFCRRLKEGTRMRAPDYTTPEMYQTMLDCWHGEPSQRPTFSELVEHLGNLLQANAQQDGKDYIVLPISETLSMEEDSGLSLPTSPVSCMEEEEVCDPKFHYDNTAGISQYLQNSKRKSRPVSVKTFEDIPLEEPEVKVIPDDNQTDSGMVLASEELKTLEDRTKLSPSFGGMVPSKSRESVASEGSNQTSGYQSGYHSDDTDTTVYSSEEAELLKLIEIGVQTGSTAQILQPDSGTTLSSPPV
The target in assay [6] is Vascular endothelial growth factor receptor 1 (Homo sapiens) (UniProt P17948). The assay is described as follows: Inhibition of recombinant human FLT1 (783 to end residues) assessed as residual activity at 1 uM using KKKSPGEYVNIEFG as substrate incubated for 40 mins by [gamma-33P]-ATP scintillation counting based radiometry assay relative to control.
Vascular endothelial growth factor receptor 1 (Homo sapiens), sequence (P17948 whole entry): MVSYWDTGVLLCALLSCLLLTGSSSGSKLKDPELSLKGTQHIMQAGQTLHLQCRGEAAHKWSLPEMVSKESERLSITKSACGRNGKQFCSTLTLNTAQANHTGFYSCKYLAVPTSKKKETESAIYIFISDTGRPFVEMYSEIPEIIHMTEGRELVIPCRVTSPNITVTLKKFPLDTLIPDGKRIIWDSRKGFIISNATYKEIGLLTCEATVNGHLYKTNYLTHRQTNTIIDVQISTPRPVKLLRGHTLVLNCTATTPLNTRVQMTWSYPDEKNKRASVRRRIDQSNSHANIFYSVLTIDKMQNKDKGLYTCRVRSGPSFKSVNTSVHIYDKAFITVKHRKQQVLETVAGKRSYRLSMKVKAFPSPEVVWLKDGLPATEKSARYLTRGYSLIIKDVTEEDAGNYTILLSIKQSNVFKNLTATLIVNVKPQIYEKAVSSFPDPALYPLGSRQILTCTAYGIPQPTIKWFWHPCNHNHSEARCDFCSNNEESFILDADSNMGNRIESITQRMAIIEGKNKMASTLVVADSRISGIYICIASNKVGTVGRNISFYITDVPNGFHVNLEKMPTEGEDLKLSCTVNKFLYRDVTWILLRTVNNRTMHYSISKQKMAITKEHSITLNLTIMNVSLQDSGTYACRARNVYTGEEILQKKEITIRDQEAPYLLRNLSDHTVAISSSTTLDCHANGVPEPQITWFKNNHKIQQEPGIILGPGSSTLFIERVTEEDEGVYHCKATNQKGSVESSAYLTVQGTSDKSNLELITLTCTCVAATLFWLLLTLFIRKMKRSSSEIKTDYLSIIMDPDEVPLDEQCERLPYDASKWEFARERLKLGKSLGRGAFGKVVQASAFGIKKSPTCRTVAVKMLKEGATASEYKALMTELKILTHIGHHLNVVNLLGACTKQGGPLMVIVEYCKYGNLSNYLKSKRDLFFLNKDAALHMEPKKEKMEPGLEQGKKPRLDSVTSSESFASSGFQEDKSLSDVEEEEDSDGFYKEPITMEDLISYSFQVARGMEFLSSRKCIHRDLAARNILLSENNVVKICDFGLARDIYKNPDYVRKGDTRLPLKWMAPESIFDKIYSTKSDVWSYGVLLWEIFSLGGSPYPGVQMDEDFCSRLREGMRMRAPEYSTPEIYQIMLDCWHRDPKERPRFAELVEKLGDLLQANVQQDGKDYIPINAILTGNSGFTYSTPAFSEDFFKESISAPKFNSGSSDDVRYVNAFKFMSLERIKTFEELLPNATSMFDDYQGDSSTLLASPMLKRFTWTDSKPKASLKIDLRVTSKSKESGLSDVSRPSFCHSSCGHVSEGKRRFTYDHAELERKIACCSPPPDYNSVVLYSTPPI
Assay [7] addresses Epidermal growth factor receptor (Homo sapiens) (UniProt P00533). The experiment in a line: Inhibition of recombinant human EGFR (696 to end residues) assessed as residual activity at 1 uM using poly(Glu, Tyr) 4:1 as substrate incubated for 40 mins by [gamma-33P]-ATP scintillation counting based radiometry assay relative to control.
For assay [8], the system named is H9c2. The assay is described as follows: Cytoprotective activity against OGD-induced cell death in rat H9c2 cells assessed as cell viability at 1 uM incubated for 24 hrs by MTT assay (reference value: 42.08 to 49.11 %). The conditions noted are these: read-out: Activity. Format: functional. Background: Tetrazolium assays rely on reduction of a dye to a coloured formazan, in cell work by metabolically active cells.

Epidermal growth factor receptor (Homo sapiens), sequence (P00533 whole entry): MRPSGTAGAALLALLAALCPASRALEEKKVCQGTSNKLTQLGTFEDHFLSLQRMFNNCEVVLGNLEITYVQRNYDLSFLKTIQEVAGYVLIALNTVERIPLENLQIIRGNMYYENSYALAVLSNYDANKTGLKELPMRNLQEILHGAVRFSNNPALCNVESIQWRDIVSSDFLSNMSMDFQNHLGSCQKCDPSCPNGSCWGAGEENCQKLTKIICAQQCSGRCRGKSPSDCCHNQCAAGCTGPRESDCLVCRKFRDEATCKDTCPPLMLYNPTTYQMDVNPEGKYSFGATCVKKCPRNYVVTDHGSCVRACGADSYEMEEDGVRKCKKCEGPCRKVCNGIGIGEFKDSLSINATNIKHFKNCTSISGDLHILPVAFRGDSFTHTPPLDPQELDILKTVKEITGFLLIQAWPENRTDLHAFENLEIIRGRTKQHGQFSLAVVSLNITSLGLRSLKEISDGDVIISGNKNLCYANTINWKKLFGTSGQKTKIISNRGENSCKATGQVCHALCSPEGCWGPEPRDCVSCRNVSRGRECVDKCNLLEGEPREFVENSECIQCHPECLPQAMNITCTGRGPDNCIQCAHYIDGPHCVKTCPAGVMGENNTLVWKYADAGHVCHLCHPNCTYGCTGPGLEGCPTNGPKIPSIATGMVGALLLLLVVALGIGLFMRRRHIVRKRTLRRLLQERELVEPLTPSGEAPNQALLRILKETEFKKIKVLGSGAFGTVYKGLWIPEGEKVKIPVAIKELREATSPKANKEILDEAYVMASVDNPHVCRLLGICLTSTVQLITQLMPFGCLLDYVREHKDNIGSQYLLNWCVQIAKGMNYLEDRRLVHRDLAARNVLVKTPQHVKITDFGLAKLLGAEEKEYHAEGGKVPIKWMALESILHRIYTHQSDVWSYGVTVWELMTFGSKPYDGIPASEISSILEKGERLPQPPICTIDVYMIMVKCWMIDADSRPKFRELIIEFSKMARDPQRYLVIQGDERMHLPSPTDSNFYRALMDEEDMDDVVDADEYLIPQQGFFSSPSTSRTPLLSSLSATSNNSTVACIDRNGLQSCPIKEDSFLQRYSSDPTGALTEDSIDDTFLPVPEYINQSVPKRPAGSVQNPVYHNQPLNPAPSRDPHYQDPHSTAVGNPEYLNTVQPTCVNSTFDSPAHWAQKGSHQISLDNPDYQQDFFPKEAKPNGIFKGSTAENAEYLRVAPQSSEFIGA

Turning to `CN1CCc2c(sc3ncnc(Nc4ccc(N(C)C)c(NC(=O)c5ccco5)c4)c23)C1`, the viability at 10 µM with H9c2 [1] was 85.6%. Moreover, 560 nM corresponded to half-maximal inhibition in assay [2] (IC50). In addition, the Activity is 95% in assay [3]; 37% in assay [4]; 89% in assay [5]; 105% in assay [6]; 93% in assay [7]. Moreover, the viability at 1 µM with H9c2 [8] came to 59.6%.

For the molecule `CN1CCN(CCCN2CCc3c(sc4ncnc(Nc5ccc(N(C)C)c(NC(=O)c6cccs6)c5)c34)C2)CC1`, the viability at 10 µM in the assay with H9c2 [1] amounted to 81.8%. Besides, the IC50 in assay [2] was 330 nM. Moreover, the Activity in assay [3] was determined as 103%; in assay [4], 38%; in assay [5], 93%; in assay [6] it was 98%; in assay [7], 86%. Further, the viability at 1 µM in the assay on H9c2 [8] is 69.1%.

As for `CN(C)c1ccc(Nc2ncnc3sc4c(c23)CCN(C(=O)c2ccncc2)C4)cc1NC(=O)c1ccco1`, the viability at 10 µM in the assay with H9c2 [1] was found to be 70.7%. The IC50 in assay [2] is 980 nM. For the same molecule, the Activity in assay [3] was 116%; in assay [4], 35%; in assay [5] it was 92%; in assay [6], 109%; in assay [7], 107%. For the same molecule, the viability at 1 µM in the assay with H9c2 [8] turned out to be 49.1%.

Regarding `CN(C)CCCN1CCc2c(sc3ncnc(Nc4ccc(N(C)C)c(NC(=O)c5cccs5)c4)c23)C1`, in the assay with H9c2 [1], the viability at 10 µM was found to be 78.5%. This molecule also gave an IC50 in assay [2] of 570 nM. The Activity in assay [3] was found to be 102%; in assay [4], 33%; in assay [5] it was 81%; in assay [6], 98%; in assay [7] it was 86%. Further, the viability at 1 µM with H9c2 [8] worked out at 58.5%.

As for `CN(C)c1ccc(Nc2ncnc3sc4c(c23)CCNC4)cc1NC(=O)c1ccco1`, the viability at 10 µM with H9c2 [1] was found to be 71%. This molecule had a half-maximal inhibitory concentration (IC50) in assay [2] of 730 nM. Also, the Activity in assay [3] is 91%; in assay [4], 35%; in assay [5], 92%; in assay [6], 96%; in assay [7] it was 100%. For the same molecule, the viability at 1 µM in the assay with H9c2 [8] stood at 54.1%.

Take `CCC(=O)Nc1cc(Nc2ncnc3sc4c(c23)CCN(CCCN2CCOCC2)C4)ccc1N(C)C`: the viability at 10 µM in the assay with H9c2 [1] turned out to be 82.2%. The same molecule registered an IC50 in assay [2] of 480 nM. The Activity in assay [3] was found to be 108%; in assay [4], 37%; in assay [5], 86%; in assay [6], 90%; in assay [7], 105%. Also, the viability at 1 µM in the assay on H9c2 [8] amounted to 62.4%.

For the molecule `CN(C)c1ccc(Nc2ncnc3sc4c(c23)CCNC4)cc1NC(=O)c1cccs1`, the viability at 10 µM with H9c2 [1] worked out at 75.9%. This molecule had an IC50 in assay [2] of 780 nM. Also, the Activity in assay [3] is 106%; in assay [4], 38%; in assay [5], 95%; in assay [6], 101%; in assay [7] it was 93%. Further, the viability at 1 µM in the assay on H9c2 [8] amounted to 56.9%.

Regarding `CN(C)c1ccc(Nc2ncnc3sc4c(c23)CCNC4)cc1NC(=O)c1ccncc1`, the viability at 10 µM with H9c2 [1] was 68.1%. In assay [2], this molecule yielded an IC50 of 960 nM. Also, the Activity in assay [3] was determined as 109%; in assay [4], 39%; in assay [5], 92%; in assay [6] it was 103%; in assay [7], 90%. In addition, the viability at 1 µM with H9c2 [8] was found to be 53%.

As to `CN(C)c1ccc(Nc2ncnc3sc4c(c23)CCN(C(=O)c2ccccn2)C4)cc1NC(=O)c1ccco1`, the viability at 10 µM with H9c2 [1] came out at 70.9%. Further, the IC50 in assay [2] came out at 820 nM. The Activity in assay [3] was 89%; in assay [4] it was 39%; in assay [5] it was 77%; in assay [6], 86%; in assay [7], 104%. In the assay with H9c2 [8], the viability at 1 µM was 54.3%.

The term IC50 denotes the concentration needed to halve the response being measured.
